Active and inactive are the calls of the source. No cut-off for these calls is given here.
What was measured:
[1] = target: Ribosomal protein S6 kinase alpha-6 (Homo sapiens) (UniProt Q9UK32); assay: Inhibition of human RSK4 (1 to 397 residues) expressed in mammalian expression system assessed as enzyme activity at 1 uM by KINOMEScan assay relative to control; set-up: scale not given: the % may be the effect or the level left
Outline: (§1)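 In vitro ATP-site competition binding assay across a panel of 456 kinases, with compound tested at 1 and 10 μM.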

[2] = target: Dual specificity mitogen-activated protein kinase kinase 1 (Homo sapiens) (UniProt Q02750); assay: Inhibition of full length human MEK1 (1 to 393 residues) expressed in mammalian expression system assessed as enzyme activity at 10 uM by KINOMEScan assay relative to control; set-up: scale not given: the % may be the effect or the level left
Outline: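 In vitro ATP-site competition binding assay (KinomeScan) across a panel of 456 kinases. Compound was tested at 1 and 10 μM. The read-out is the binding inhibition score relative to control.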

[3] = target: Phosphatidylinositol 4-phosphate 3-kinase C2 domain-containing subunit beta (Homo sapiens) (UniProt O00750); assay: Inhibition of PIK3C2B in human SKCO1 cells at 1 uM after 4 hrs using biotin labeled VIFKCGDDLRQDMLTLQMIR probe by mass-spectrometric analysis relative to control; type: cell-based
[4] = target: Vascular endothelial growth factor receptor 2 (Homo sapiens) (UniProt P35968); assay: Inhibition of human VEGFR2 (787 to 1253 residues) expressed in mammalian expression system assessed as enzyme activity at 10 uM by KINOMEScan assay relative to control; set-up: scale not given: the % may be the effect or the level left; outline: as §1
[5] = target: Glycogen phosphorylase, brain form (Homo sapiens) (UniProt P11216); assay: Binding affinity to PYGB in human NCI-H358 cells at 1 uM by mass spectrometry based pull down assay; type: cell-based
[6] = target: Acidic leucine-rich nuclear phosphoprotein 32 family member B (Homo sapiens) (UniProt Q92688); assay: Binding affinity to ANP32B in human NCI-H358 cells at 1 uM by mass spectrometry based pull down assay; type: cell-based
[7] = target: 80S Ribosome (Homo sapiens) (UniProt P08865+P42677+P62753+P15880+P23396+P61247+P62701+P22090+P46782+P62081+P62241+P46781+P46783+P62280+P25398+P62277+P62263+P62841+P62244+P62249+P08708+P62269+P39019+P60866+P63220+P62266+P62847+P62851+P62854+P62979+P62857+P62273+P62861+P39023+P36578+P46777+Q02878+P18124+P62424+P62917+P32969+P27635+P62906+P62913+P30050+P26373+P40429+P50914+P61313+P18621+Q07020+Q02543+P84098+P46778+P35268+P62829+P62750+P83731+P61254+P61353+P46776+P46779+P47914+P62888+P62899+P62910+P49207+P42766+P18077+Q9Y3U8+P83881+P61927+P61513+P63173+P62891+P62945+P05388+P05386); assay: Binding affinity to RPL35A in human NCI-H23 cells at 1 uM by mass spectrometry based pull down assay; type: cell-based
[8] = target: MAP kinase-interacting serine/threonine-protein kinase 2 (Homo sapiens) (UniProt Q9HBH9); assay: Binding affinity to MKNK2 in human NCI-H358 cells at 1 uM by mass spectrometry based pull down assay; type: cell-based
[9] = target: Interleukin-1 receptor-associated kinase 1 (Homo sapiens) (UniProt P51617); assay: Binding affinity to IRAK1 in human NCI-H358 cells at 1 uM by mass spectrometry based pull down assay; type: cell-based
[10] = target: Casein kinase II subunit beta (Homo sapiens) (UniProt P67870); assay: Binding affinity to CSNK2B in human NCI-H23 cells at 1 uM by mass spectrometry based pull down assay; type: cell-based
[11] = target: Deaminated glutathione amidase (Homo sapiens) (UniProt Q86X76); assay: Binding affinity to NIT1 in human NCI-H23 cells at 1 uM by mass spectrometry based pull down assay; type: cell-based
[12] = target: NAD(P)H dehydrogenase [quinone] 1 (Homo sapiens) (UniProt P15559); assay: Binding affinity to NQO1 in human NCI-H23 cells at 1 uM by mass spectrometry based pull down assay; type: cell-based
[13] = test system: NCI-H23; assay: Binding affinity to PTGES3L-AARSD1 in human NCI-H23 cells at 1 uM by mass spectrometry based pull down assay; type: cell-based
[14] = target: T1, Dual specificity mitogen-activated protein kinase kinase 4 (Homo sapiens) (UniProt P45985); assay: Binding affinity to MAP2K4 in human NCI-H23 cells at 1 uM by mass spectrometry based pull down assay; type: cell-based
T1 sequence (whole entry): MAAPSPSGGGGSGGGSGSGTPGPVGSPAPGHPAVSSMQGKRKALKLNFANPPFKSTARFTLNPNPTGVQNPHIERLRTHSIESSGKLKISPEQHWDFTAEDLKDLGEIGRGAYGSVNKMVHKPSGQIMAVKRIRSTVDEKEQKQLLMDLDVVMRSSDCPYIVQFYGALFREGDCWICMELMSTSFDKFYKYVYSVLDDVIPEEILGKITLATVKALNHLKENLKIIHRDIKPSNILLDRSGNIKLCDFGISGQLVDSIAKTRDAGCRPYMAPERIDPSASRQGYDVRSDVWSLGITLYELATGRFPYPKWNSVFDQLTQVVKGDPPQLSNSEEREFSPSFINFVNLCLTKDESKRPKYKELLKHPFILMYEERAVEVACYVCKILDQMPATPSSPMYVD

[15] = target: tRNA (guanosine(18)-2'-O)-methyltransferase TARBP1 (Homo sapiens) (UniProt Q13395); assay: Binding affinity to TARBP1 in human NCI-H358 cells at 1 uM by mass spectrometry based pull down assay; type: cell-based
[16] = target: Src substrate cortactin (Homo sapiens) (UniProt Q14247); assay: Binding affinity to CTTN in human NCI-H23 cells at 1 uM by mass spectrometry based pull down assay; type: cell-based
[17] = target: ATP-dependent 6-phosphofructokinase, liver type (Homo sapiens) (UniProt P17858); assay: Binding affinity to PFKL in human NCI-H23 cells at 1 uM by mass spectrometry based pull down assay; type: cell-based
[18] = target: Actin-related protein 3 (Homo sapiens) (UniProt P61158); assay: Binding affinity to ACTR3 in human NCI-H358 cells at 1 uM by mass spectrometry based pull down assay; type: cell-based
Outline: (§2)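 NCI-H23 or NCI-H358 cells were grown and lysed. Lysates were incubated overnight at 4 °C with 1 μM biotinylated covalent probe or DMSO, then pulled down on streptavidin beads. Proteins were run on polyacrylamide gels and stained with Coomassie. Bands were excised, digested and identified by mass spectrometry.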

[19] = target: LIM domain kinase 1 (Homo sapiens) (UniProt P53667); assay: Binding affinity to LIMK1 in human NCI-H23 cells at 1 uM by mass spectrometry based pull down assay; type: cell-based
[20] = target: Aminoacyl tRNA synthase complex-interacting multifunctional protein 1 (Homo sapiens) (UniProt Q12904); assay: Binding affinity to AIMP1 in human NCI-H358 cells at 1 uM by mass spectrometry based pull down assay; type: cell-based; outline: as §2
Chain of Aminoacyl tRNA synthase complex-interacting multifunctional protein 1 (Homo sapiens) (Q12904 whole entry, one chain of several): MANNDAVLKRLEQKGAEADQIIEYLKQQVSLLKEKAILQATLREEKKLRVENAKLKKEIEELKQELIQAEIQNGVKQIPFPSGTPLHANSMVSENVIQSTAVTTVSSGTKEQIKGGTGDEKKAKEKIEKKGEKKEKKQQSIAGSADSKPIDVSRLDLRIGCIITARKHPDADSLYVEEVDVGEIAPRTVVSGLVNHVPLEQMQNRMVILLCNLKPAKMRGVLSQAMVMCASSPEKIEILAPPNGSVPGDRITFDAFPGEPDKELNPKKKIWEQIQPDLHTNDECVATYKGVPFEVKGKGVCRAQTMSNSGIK

Chain of Acidic leucine-rich nuclear phosphoprotein 32 family member B (Homo sapiens) (Q92688 whole entry): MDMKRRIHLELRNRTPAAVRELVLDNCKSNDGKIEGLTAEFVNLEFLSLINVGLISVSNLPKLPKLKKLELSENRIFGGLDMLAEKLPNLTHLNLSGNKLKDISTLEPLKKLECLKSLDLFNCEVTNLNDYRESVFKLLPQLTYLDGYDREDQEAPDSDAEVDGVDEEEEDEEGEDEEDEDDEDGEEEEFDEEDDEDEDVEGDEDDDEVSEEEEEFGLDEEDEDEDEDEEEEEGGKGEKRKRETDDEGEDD
Chain of Casein kinase II subunit beta (Homo sapiens) (P67870 whole entry): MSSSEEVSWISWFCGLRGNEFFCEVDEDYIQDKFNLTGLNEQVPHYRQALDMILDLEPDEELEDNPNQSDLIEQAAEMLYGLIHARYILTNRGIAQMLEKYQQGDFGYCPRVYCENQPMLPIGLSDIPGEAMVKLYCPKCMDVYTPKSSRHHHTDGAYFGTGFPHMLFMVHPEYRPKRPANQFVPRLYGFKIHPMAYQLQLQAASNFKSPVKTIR
Chain of Deaminated glutathione amidase (Homo sapiens) (Q86X76 whole entry): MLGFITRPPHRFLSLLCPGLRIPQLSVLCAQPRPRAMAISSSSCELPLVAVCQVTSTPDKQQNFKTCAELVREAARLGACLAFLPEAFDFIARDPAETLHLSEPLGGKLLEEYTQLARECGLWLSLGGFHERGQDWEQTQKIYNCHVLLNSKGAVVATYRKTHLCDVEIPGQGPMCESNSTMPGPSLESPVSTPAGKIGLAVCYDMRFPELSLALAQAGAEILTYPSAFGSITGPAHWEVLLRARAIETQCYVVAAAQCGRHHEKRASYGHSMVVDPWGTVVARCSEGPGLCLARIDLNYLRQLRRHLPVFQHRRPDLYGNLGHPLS
Chain of Ribosomal protein S6 kinase alpha-6 (Homo sapiens) (Q9UK32 whole entry, the tested form may be a part): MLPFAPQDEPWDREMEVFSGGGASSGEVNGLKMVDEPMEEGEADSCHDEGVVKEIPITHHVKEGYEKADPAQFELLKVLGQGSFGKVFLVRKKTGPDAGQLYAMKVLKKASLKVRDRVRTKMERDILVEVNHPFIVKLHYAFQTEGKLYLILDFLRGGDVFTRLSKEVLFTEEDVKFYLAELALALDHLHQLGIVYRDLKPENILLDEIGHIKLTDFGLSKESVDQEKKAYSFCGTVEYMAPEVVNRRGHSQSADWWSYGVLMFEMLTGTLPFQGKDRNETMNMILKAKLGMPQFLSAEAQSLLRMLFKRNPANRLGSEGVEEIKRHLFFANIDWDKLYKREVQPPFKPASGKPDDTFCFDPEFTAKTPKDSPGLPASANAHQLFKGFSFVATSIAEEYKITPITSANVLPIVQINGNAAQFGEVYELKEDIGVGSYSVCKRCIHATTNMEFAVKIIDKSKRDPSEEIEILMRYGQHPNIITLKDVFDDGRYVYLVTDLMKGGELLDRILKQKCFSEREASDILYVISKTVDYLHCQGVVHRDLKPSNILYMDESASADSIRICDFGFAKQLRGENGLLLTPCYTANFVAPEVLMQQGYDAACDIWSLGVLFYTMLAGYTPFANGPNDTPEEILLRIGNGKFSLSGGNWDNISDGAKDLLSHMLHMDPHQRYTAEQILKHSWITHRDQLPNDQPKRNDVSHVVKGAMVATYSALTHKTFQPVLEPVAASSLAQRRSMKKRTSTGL
Chain of NAD(P)H dehydrogenase [quinone] 1 (Homo sapiens) (P15559 whole entry): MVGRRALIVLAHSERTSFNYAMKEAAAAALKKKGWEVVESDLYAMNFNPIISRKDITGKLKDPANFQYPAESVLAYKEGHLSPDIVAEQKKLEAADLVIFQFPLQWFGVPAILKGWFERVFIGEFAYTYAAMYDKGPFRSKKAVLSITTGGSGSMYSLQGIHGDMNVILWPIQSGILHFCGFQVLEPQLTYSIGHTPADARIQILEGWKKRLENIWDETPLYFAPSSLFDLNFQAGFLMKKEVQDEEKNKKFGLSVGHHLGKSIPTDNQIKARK
Chain of tRNA (guanosine(18)-2'-O)-methyltransferase TARBP1 (Homo sapiens) (Q13395 whole entry): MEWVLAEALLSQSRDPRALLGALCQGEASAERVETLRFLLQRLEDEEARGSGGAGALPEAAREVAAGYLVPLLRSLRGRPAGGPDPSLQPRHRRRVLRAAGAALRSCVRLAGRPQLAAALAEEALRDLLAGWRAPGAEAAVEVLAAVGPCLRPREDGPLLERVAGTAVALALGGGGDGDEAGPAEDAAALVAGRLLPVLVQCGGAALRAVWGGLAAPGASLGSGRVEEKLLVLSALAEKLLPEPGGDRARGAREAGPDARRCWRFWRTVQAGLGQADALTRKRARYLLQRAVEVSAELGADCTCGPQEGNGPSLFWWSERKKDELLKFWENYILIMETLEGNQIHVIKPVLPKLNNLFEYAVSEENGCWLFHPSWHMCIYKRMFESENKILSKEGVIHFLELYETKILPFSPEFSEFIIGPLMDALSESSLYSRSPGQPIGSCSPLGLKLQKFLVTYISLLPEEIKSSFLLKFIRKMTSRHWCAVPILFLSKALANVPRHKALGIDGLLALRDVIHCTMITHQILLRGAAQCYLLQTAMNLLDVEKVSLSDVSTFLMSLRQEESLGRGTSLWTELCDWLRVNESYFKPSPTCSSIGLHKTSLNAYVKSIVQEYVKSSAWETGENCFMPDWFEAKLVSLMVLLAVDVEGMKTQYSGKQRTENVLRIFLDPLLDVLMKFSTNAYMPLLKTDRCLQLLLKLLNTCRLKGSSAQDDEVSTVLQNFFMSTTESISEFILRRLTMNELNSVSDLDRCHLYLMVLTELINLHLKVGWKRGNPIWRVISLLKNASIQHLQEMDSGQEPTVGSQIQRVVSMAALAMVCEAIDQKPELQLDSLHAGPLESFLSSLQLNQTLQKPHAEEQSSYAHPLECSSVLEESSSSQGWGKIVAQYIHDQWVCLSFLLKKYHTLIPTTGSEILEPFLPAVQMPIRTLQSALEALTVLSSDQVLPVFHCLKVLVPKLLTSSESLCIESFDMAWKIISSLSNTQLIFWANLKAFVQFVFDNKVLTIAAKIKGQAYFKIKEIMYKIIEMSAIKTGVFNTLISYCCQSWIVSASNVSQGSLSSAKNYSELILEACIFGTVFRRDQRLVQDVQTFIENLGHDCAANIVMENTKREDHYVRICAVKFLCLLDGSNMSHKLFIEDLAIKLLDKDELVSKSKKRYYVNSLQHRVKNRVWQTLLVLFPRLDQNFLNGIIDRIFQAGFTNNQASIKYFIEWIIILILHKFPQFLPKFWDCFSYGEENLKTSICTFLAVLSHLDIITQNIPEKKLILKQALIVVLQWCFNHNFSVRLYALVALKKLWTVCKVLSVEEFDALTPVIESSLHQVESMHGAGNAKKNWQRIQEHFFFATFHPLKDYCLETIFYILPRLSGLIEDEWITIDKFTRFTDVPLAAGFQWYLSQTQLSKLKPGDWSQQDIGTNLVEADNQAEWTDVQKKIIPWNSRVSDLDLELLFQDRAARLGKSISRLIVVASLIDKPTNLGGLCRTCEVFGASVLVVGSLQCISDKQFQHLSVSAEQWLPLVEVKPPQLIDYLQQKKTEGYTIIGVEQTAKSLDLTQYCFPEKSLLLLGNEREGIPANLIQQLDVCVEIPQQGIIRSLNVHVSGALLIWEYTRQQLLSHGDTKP
Chain of Src substrate cortactin (Homo sapiens) (Q14247 whole entry): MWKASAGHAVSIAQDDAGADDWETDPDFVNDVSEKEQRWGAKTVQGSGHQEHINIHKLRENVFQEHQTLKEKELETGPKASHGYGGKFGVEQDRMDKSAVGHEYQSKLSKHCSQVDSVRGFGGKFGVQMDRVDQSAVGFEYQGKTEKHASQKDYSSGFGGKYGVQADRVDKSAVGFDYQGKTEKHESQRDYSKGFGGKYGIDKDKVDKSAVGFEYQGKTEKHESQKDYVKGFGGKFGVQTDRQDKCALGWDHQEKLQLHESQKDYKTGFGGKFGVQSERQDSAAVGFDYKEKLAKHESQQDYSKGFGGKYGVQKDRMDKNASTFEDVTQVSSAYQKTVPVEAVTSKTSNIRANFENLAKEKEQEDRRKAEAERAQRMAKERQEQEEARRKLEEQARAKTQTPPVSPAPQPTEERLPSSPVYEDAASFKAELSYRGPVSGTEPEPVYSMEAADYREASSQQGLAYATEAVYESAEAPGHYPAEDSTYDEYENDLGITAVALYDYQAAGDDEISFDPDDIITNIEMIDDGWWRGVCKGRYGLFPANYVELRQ
Chain of LIM domain kinase 1 (Homo sapiens) (P53667 whole entry, looked up, the tested form may be a part): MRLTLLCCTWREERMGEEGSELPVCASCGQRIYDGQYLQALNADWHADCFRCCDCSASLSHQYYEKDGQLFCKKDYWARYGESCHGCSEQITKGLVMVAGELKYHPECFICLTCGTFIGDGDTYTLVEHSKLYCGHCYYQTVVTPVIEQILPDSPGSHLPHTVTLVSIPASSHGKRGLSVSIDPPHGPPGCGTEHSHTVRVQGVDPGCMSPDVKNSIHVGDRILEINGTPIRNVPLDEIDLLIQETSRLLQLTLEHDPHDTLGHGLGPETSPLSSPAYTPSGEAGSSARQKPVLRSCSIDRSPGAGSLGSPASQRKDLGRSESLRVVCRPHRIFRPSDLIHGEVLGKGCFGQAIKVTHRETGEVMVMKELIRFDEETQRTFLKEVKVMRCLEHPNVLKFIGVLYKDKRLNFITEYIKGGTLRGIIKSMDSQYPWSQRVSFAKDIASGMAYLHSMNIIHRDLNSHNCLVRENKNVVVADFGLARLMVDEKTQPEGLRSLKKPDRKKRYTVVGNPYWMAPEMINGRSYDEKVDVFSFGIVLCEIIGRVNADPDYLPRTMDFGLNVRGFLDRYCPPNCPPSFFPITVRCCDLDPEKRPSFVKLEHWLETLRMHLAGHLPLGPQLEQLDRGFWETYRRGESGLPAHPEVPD

Activity [5]	Activity [6]	Activity [7]	Activity [8]	Activity [9]	Activity [10]	Activity [11]	Activity [12]	Activity [14]	Activity [15]	Activity [16]	Activity [17]	Activity [18]	Activity [19]	Activity [20]	SMILES	Activity [1] [%]	Activity [2] [%]	inhibition [3] [%]	Activity [4] [%]	Activity [13]
–	–	–	–	–	–	–	–	–	–	–	–	–	–	–	COc1cc(O)c2c(c1)/C=C/C[C@H](O)[C@H](O)C(=O)/C=C\C[C@H](C)OC2=O	34	0.05	8.3	5.2	–
Active	Active	Active	Active	Active	Active	Active	Active	Active	Active	Active	Active	Active	Active	Active	C=CC(=O)Nc1ccccc1Nc1nc(Nc2ccc(N3CCN(CCOCCOCCOCCNC(=O)CCCC[C@@H]4SC[C@@H]5NC(=O)N[C@@H]54)CC3)cc2)ncc1Cl	–	–	–	–	Active

— ChEMBL document CHEMBL4118021, “Studies of TAK1-centered polypharmacology with novel covalent TAK1 inhibitors” (Bioorg Med Chem, 2017)
